In paper PMC10842363 (Clinical cancer research : an official journal of the …, 2023):
Where two headings read alike, the source gives them in different places.

What was measured:
[1] = test system: HER2+ tumors, DCCs and metastases; experiment: Sequential Abemaciclib then HC4 treatment in MMTV-HER2 mice; assay type: in vivo, mouse; settings: for GADD34 expression in primary tumors / Ki67 staining in primary tumors: 50 mpk daily, 4 weeks
SKBR3 cells = experiment: 3D acini culture in Matrigel, SKBR3; assay type: cell-based; settings: SKBR3, 2 μM, 10-day treatment
ZR-75-1 cells = experiment: 3D acini culture in Matrigel, ZR-75-1; assay type: cell-based; settings: ZR-75-1, 2 μM, 10-day treatment
kinases = experiment: KINOMEscan kinase selectivity assay; assay type: binding
Procedure, shortened: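 Competition binding: kinases were T7 phage-tagged (grown in BL21-derived E. coli) or HEK-293-expressed with DNA tags. Incubated with biotinylated-ligand streptavidin beads and test compound (40x DMSO stocks) in SeaBlock/PBS/Tween/DTT buffer, 1 h RT. Eluted with 0.5 μM non-biotinylated ligand (30 min); kinase quantified by qPCR. Selectivity score S = hits/assays at a %Ctrl threshold, mutants excluded.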

PERK [2] = target: T1, PERK (Homo sapiens, UniProt Q9NZJ5); settings: MCF10A cells overexpressing HER2
T1 sequence (Q9NZJ5 30-1116): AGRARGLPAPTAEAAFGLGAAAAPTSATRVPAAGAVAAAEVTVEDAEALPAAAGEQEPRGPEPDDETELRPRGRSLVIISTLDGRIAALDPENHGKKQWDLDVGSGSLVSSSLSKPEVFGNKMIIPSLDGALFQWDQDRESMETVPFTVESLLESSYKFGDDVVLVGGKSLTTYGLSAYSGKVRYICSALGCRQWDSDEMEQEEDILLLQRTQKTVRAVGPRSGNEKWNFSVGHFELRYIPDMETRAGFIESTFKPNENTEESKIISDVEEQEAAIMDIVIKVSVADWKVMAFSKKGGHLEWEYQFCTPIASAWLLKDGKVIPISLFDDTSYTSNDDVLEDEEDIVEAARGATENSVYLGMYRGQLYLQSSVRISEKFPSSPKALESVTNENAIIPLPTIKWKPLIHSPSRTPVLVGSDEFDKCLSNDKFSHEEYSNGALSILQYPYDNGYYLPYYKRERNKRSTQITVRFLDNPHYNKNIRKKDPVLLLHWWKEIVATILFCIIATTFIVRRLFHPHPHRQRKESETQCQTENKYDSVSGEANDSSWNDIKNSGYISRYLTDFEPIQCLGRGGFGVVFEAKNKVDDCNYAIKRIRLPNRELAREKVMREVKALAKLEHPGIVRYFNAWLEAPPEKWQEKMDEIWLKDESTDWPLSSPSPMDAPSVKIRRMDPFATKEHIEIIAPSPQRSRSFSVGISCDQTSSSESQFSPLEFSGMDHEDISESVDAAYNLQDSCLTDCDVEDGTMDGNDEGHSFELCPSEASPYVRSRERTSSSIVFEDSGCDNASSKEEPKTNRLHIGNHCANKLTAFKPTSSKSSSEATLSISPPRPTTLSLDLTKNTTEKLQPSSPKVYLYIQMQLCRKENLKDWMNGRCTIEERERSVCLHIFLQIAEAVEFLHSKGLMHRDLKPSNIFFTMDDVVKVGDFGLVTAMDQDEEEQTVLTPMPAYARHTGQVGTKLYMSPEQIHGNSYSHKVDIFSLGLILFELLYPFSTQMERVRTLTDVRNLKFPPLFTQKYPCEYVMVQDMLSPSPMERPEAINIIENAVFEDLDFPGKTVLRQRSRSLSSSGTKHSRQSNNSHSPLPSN

GADD34 [3] = settings: MCF10A breast pre-malignant cells
[4] = Repeated dosing tolerability; assay type: in vivo; settings: repeated dosing from 30 to 100 mg/kg
[5] = Mammary gland morphology in non-tumor bearing healthy mice; assay type: in vivo; settings: 2 weeks
[6] = test system: HER2+ DCCs and metastases
MCF10A-HER2 cells [7] = settings: MCF10A-HER2 cells treated with HC4
HER2 [8] = test system: HER2
HER2 [9] = settings: HC4-treated vs control animals
MCF10A-HER2 cells [10] = test system: MCF10A-HER2 cells
PERK [11] = target: PERK (Mus musculus, UniProt Q9Z2B5); settings: 50 mpk IP daily, 2 weeks
Sequence of PERK (Mus musculus, UniProt Q9Z2B5) (Q9Z2B5 29-1114): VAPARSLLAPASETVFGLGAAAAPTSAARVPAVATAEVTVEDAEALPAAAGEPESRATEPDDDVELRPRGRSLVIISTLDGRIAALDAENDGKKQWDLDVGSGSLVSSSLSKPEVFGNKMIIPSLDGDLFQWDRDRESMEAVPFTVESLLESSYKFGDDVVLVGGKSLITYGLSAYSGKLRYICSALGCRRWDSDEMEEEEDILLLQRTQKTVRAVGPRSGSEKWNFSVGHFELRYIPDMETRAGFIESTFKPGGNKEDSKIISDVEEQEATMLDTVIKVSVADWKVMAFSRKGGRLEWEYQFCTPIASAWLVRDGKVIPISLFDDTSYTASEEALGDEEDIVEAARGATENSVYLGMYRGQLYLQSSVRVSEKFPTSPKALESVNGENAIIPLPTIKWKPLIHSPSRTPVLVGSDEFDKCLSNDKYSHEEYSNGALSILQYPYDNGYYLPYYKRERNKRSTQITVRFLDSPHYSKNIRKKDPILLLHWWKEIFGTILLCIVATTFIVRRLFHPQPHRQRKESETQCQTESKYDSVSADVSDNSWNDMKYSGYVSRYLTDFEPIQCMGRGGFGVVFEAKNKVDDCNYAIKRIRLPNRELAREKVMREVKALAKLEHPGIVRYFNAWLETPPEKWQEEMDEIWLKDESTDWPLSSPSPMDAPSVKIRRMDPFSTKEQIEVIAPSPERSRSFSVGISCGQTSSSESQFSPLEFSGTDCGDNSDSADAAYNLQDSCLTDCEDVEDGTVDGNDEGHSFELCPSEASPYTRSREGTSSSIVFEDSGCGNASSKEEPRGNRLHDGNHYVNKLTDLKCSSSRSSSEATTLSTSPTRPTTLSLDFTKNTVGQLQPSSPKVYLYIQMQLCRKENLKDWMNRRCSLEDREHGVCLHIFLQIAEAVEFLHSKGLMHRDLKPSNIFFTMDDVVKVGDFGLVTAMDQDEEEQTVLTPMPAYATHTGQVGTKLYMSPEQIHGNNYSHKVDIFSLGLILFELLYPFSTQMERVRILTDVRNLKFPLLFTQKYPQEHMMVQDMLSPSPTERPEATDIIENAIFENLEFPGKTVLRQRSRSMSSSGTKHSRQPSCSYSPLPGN

MMTV-HER2 cells = experiment: Established metastases after tail vein injection of MMTV-HER2 cells; assay type: in vivo, mouse; settings: 50 mg/kg for 2 weeks, started 3 weeks after tail vein injection
GADD34 [12] = settings: E0771 luminal B breast cancer cells
[13] = In vivo pharmacokinetic study, single dose; settings: IP administration, CD1 female mice
[14] = Safety readouts in treated mice; assay type: in vivo
D-HEp3 cells = experiment: Chick chorioallantoic membrane; assay type: in vivo, human; settings: 20 μM, 6-day treatment, CAM
PERK [15] = target: T1, PERK; settings: HEK293 cells stimulated with Tunicamycin
[16] = test system: HER2-driven early lesions in the mammary gland
T-HEp3 cells = experiment: T-HEp3 HNSCC PDX i.v. injection, solitary lung DCCs in Balb/c nu/nu mice; assay type: in vivo, human; settings: 50 mg/kg for 10 days, started 24 h after i.v. injection
HER2 [17] = test system: HER2; remark: listed apart in the source
EMT6 cells = experiment: EMT6 syngeneic spontaneous lung metastasis model; assay type: in vivo, Balb/c mice; settings: 10 mg/kg
[18] = 28-day oral dosing study in mice; assay type: in vivo; settings: oral dosing for 28 days, exposures similar to 50 mpk IP; data not shown
MMTV-HER2 tumors = experiment: Primary tumor growth in MMTV-HER2 females; assay type: in vivo, mouse
[19] = test system: Fv2E-ΔNPERK fusion construct-expressing cell line; settings: PERK dimerization induced with AP20187
[20] = MCF10A-HER2, 2 μM, +/- EGF 100 ng/ml
[21] = MCF10A-HER2, in presence of Thapsigargin 4 nM

Compound: CCN1CCN(Cc2ccc(Nc3ncc(F)c(-c4cc(F)c5nc(C)n(C(C)C)c5c4)n3)nc2)CC1 [Abema, Abemaciclib]
- GADD34 expression in primary tumors [1]: increases
- Ki67 staining in primary tumors [1]: reduces
- Ki67+ solitary DCCs ([1]; lung sections): almost absent

Compound: Cc1cc(NC(=O)[C@H](O)c2cc(F)cc(F)c2)ccc1-c1cnc(N)c(C(=O)NC(C)C)c1 [HC4]
- levels of apoptosis (cleaved caspase-3) (SKBR3 cells): significantly increased
- levels of apoptosis (cleaved caspase-3) (ZR-75-1 cells): significantly increased
- specificity for EIF2AK3 (PERK) over EIF2AK1 (HRI), EIF2AK2 (PKR), EIF2AK4 (GCN2) or HER2 (kinases; Supplementary Table S3): high specificity
- KINOMEscan kinase profiling selectivity (kinases; compared to other PERK inhibitors, specifically GSK2656157, even at 10 μM): exceedingly high selectivity
- P-PERK (P-T980) levels (PERK [2]): effectively decreased
- thapsigargin induced GADD34 expression (GADD34 [3]): completely eliminated
- body weight [4]: no significant changes
- tolerability [4]: well tolerated
- normal branching and morphology of the mammary gland ductal tree [5]: did not affect
- area of macro-metastases ([6]; 50 mpk IP daily, two weeks): not accompanied by a significant effect
- number and incidence of lung macro-metastases (>100 cells) ([6]; 50 mpk IP daily, two weeks): reduced
- number of DCCs in bone marrow ([6]; 50 mpk IP daily, two weeks): significantly decreased
- number of P-Rb positive solitary DCCs in lung ([6]; 50 mpk IP daily, two weeks): not affecting
- number of lung micro-metastases (2-100 cells) ([6]; 50 mpk IP daily, two weeks): significant decrease
- number of non-proliferating (P-Rb negative) single DCCs in lung ([6]; 50 mpk IP daily, two weeks): significantly reduced
- HER2+ circulating tumor cells in blood ([6]; vehicle vs HC4-treated animals): no significant differences
- sensitivity to low dose thapsigargin treatment (MCF10A-HER2 cells [7]): sensitive
- P-AKT, P-S6 and P-ERK1/2 levels (HER2 [8]; [20]): downregulation
- basal and EGF-induced levels of P-EGFR and P-HER2 (HER2 [8]; [20]): decreased
- levels of P-HER2 and P-AKT (HER2 [8]; [21]): decrease
- molecular weight of phosphorylated HER2 protein (HER2 [8]; [21]): lower molecular weight
- total HER2 levels or heterodimerization with EGFR (HER2 [8]; surface biotinylation and co-immunoprecipitation, data not shown): No obvious effect
- P-HER2 levels in tumors (area and intensity score) (HER2 [9]): significantly lower
- GADD34 expression in primary tumors [1]: completely erased
- Ki67 staining in primary tumors [1]: does not dramatically affect
- levels of proliferation (phospho-histone H3) (MCF10A-HER2 cells [10]; 3D acini cultures, 2 μM, cell line not given): did not detect a significant change
- levels of apoptosis (cleaved caspase-3) (MCF10A-HER2 cells [10]; MCF10A-HER2, 2 μM, 10-day treatment): significantly increased
- P-PERK inhibition in pancreatic tissue, especially pancreatic islets (PERK [11]; IHC): only partial inhibition
- P-PERK and P-eIF2α levels by IHC (PERK [11]; mammary gland ducts and pancreatic tissue): significant decrease
- decrease in P-PERK levels by western blot (PERK [11]; tumor lysates): around 50%
- frequency of already established micro-metastases (MMTV-HER2 cells): not affecting
- macro-metastatic lesion incidence and total metastatic burden (MMTV-HER2 cells): strongly reduce
- thapsigargin induced GADD34 expression (GADD34 [12]): completely eliminated
- bioavailability [13]: demonstrated bioavailability
- bone marrow cell homeostasis and peripheral blood white cells (total cell counts) ([14]; MMTV-HER2 females, 50 mpk IP daily, two weeks): did not have a significant effect
- glucose levels, bone marrow or peripheral blood cell counts, drinking and feeding behavior ([14]; non-tumor or cancer bearing mice, doses used): did not significantly affect
- dormant D-HEp3 cells in vivo (D-HEp3 cells): eradication
- increase in cleaved caspase-3 positive D-HEp3 cells in the nodules (D-HEp3 cells): 5 fold
- P-PERK (P-T980) levels (PERK [15]): effectively decreased
- mammary glandular architecture (ductal branching) ([16]; 24-week-old MMTV-HER2 females, 50 mpk, 2 weeks): less dense branching
- cytokeratin 8/18 expression in the luminal layer ([16]; 50 mpk, 2 weeks): increased expression
- number of occluded hyperplasias and DCIS-like lesions relative to vehicle ([16]; 50 mpk, 2 weeks): less than half
- hollow lumen mammary gland ducts, share of structures ([16]; around 20 % in control females): more than 60%
- reduction in the number of solitary HEp3 DCCs in the lung (T-HEp3 cells): ~ 3 fold
- endocytosed phospho- and total HER2 (HER2 [17]; MCF10A-HER2, reversible surface biotinylation): clearly increased
- abundance of P-HER2 and total HER2 in the cell surface (HER2 [17]; MCF10A-HER2, not shown): did not significantly alter
- primary tumor growth (EMT6 cells; 17 days, not shown): without affecting
- metastatic incidence and multiplicity of lesions per lung/animal (EMT6 cells; started 9 days after implanting, 17 days of treatment): strongly inhibited
- effects on the pancreas or clinical chemistry (insulin and glucose levels) [18]: no deleterious effects
- tumors showing regression (MMTV-HER2 tumors; 2-week window treatment): Four
- DNA fragmentation (TUNEL staining) in tumor sections (MMTV-HER2 tumors; 50 mpk daily, two weeks): significant increase
- median final tumor volume (MMTV-HER2 tumors; 50 mpk daily, two weeks): significant decrease
- tumor growth (MMTV-HER2 tumors; overt tumors, 50 mpk daily, two weeks): reduced growth rate
- levels of proliferation (phospho-histone H3 IHC) in tumors (MMTV-HER2 tumors; vehicle- vs HC4-treated tumors): not different
- rescue of pro-apoptotic function of strong PERK activation [19]: fully rescued
